Data set [1] in a line: Upregulation of utrophin gene expression in mouse myoblasts expressing LUmdx and firefly luciferase assessed as activation of utrophin promoter by cell-based reporter assay. Format: functional, tissue-based, Myoblast. A digest of the protocol:
(§1)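 Immortalised myoblasts derived from the LUmdx mouse carry a utrophin promoter–firefly luciferase reporter, and promoter activation is read as luciferase signal. During screening, hits were counterscreened for firefly luciferase assay interference.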
A general note: Reporter assays use an easily measured gene product as a stand-in for the process of interest.

The nature of data set [2]: Upregulation of utrophin gene expression in DMD disease mouse model myoblasts expressing H2K-mdx utrnA-firefly luciferase assessed as fold increase in utrophin mRNA at 3 uM by qRT-PCR analysis relative to control. The data set is classed as functional, Myoblast. (In qPCR the cycle at which signal appears reflects the starting amount.)
In data set [3] the test system is Myoblast. The data set can be described thus: Upregulation of AhR gene expression in DMD disease mouse model myoblasts expressing H2K-mdx utrnA-firefly luciferase assessed as fold increase in AhR mRNA at 30 uM by qRT-PCR analysis relative to control.
A short description of data set [4]: Upregulation of utrophin gene expression in mouse myoblasts expressing LUmdx and firefly luciferase assessed as activation of utrophin promoter at 0.1 to 50 uM by cell-based reporter assay relative to control. The data set is classed as functional, Myoblast. Particulars: dose 0.1-50 µM. A digest of the protocol:
as §1

Data set [5] can be described thus: Apparent permeability of the compound across apical to basolateral side in human Caco-2 cells. The data set is classed as ADME, cell-based. The following applies: read-out: permeability.
Data set [6] in a line: Upregulation of utrophin gene expression in DMD disease mouse model myoblasts expressing H2K-mdx utrnA-firefly luciferase assessed as fold increase in utrophin mRNA at 30 uM by qRT-PCR analysis relative to control. Format: functional, Myoblast.
The test system of data set [7] is Myoblast. Nature of the data set: Upregulation of utrophin gene expression in DMD disease mouse model myoblasts expressing H2K-mdx utrnA-firefly luciferase assessed as activation of utrophin promoter by cell-based reporter assay. Format: functional, tissue-based.
Setting [8] is: Mus musculus, Myoblast, read-out: EC50.

The text below walks through data of ChEMBL document CHEMBL4842315, “Discovery and mechanism of action studies of 4,6-diphenylpyrimidine-2-carbohydrazides as utrophin modulators for the treatment of Duchenne muscular dystrophy” (Eur J Med Chem, 2021).

Activity calls are given as the source filed them. The rule behind the calls is not given here.

By EC50 is commonly meant the concentration giving half of the maximal effect.

Turning to `NNC(=O)c1nc(-c2ccccc2)nc(-c2ccccc2)n1`, the 50% effective concentration (EC50) in data set [1] (setting [8]) was 8.98 µM.
For `NNC(=O)c1nc(Oc2ccccc2)cc(-c2ccccc2)n1`, the half-maximal effective concentration (EC50) entry in data set [1] (myoblast) is on record as “Not Active”.
For the molecule `NNC(=O)c1nc(-c2ccccc2)cc(-c2ccc(OCCOCc3ccccc3)cc2)n1`, the half-maximal effective concentration (EC50) entry in data set [1] (myoblast) is “Not Active”.
For `C#CCOCCOc1ccc(-c2cc(-c3ccccc3)nc(C(=O)NN)n2)cc1`, the EC50 in data set [1] (setting [8]) was 14.9 µM.
As to `N/N=C/c1nc(-c2ccccc2)cc(-c2ccccc2)n1`, the EC50 result in data set [1] (myoblast) was “Not Active”.
Consider `CCCOc1ccc(-c2cc(-c3ccccc3)nc(C(=O)NN)n2)cc1`, for which, in data set [1] (setting [8]), the EC50 was found to be 5.62 µM.
Take `CC(=O)NCCOCCOc1ccc(-c2cc(-c3ccccc3)nc(C(=O)NN)n2)cc1`: in data set [1] (setting [8]), the EC50 was determined as 12.7 µM.
As to `NNC(=O)c1nc(-c2cccc(C(F)(F)F)c2)cc(-c2cccc(C(F)(F)F)c2)n1`, the EC50 entry in data set [1] (myoblast) is given as “Not Active”.
The same measure, in the same setting: in the case of `NNc1nc(-c2ccccc2)cc(-c2ccccc2)n1` it was “Not Active”.
On the same count and under the same terms, in the case of `NNC(=O)c1ncccn1` it was “Not Active”.
Consider `COc1ccc(-c2cc(-c3ccc(OC)cc3)nc(C(=O)NN)n2)cc1`, for which the half-maximal effective concentration (EC50) in data set [1] (setting [8]) was found to be 7.14 µM.
In the case of `COc1cccc(-c2cc(-c3cccc(OC)c3)nc(C(=O)NN)n2)c1`, the EC50 in data set [1] (setting [8]) is 9.22 µM.
Take `CCS(=O)(=O)c1ccc2oc(-c3ccc4ccccc4c3)nc2c1` [EZUTROMID]: the “fold change (FC)” value in data set [2] is recorded as 1.7. The “fold change (FC)” value in the data set on Myoblast [3] was “inactive”.
`NNC(=O)c1nc(-c2ccccc2)cc(-c2ccc(Oc3ccccc3)cc2)n1`: the concentration for a half-maximal effect (EC50) result in data set [1] (myoblast) is given as “Not Active”.
Turning to `NNC(=O)c1nc(-c2ccccc2F)cc(-c2ccccc2F)n1`, in data set [1] (setting [8]), the half-maximal effective concentration (EC50) was found to be 11 µM.
Same read-out and setting: the result for `NNC(=O)c1nc(-c2ccccc2)cc(-c2ccc(O)cc2)n1` reads 1.57 µM.
Same read-out and setting: in the case of `NNC(=O)c1nc(-c2ccccc2)cc(-c2ccc(CO)cc2)n1` it was 1.9 µM.
As to `O=C(O)c1nc(-c2ccccc2)cc(-c2ccccc2)n1`, in data set [1] (myoblast), the EC50 entry is “Not Active”.
Take `NNC(=O)c1nc(-c2cccc(F)c2)cc(-c2cccc(F)c2)n1`: the concentration giving a half-maximal response (EC50) in data set [1] (setting [8]) is greater than 10 µM.
For `COc1cc(-c2ccccc2)nc(C(=O)NN)n1`, in data set [1] (myoblast), the 50% effective concentration (EC50) result is “Not Active”.
Still for that read-out and setting: in the case of `NNC(=O)c1cnc(-c2ccccc2)cc1-c1ccccc1` it was “Not Active”; in that of `COC(=O)c1nc(-c2ccccc2)cc(-c2ccccc2)n1`, “Not Active”.
In the case of `Cc1cc(C)nc(C(=O)NN)n1`, in data set [1] (myoblast), the concentration giving a half-maximal response (EC50) result is listed as “Not Active”.
Same read-out and setting: the result for `COc1ccccc1-c1cc(-c2ccccc2OC)nc(C(=O)NN)n1` reads “Not Active”; that for `NNC(=O)c1nc(-c2ccccc2C(F)(F)F)cc(-c2ccccc2C(F)(F)F)n1`, “Not Active”.
Consider `NNC(=O)Cc1nc(-c2ccccc2)cc(-c2ccccc2)n1`, for which the EC50 result in data set [1] (myoblast) is on record as “Not Active”.
On the same count and under the same terms, the result for `CCCCOc1ccc(-c2cc(-c3ccccc3)nc(C(=O)NN)n2)cc1` reads “Not Active”; that for `NC(=O)c1nc(-c2ccccc2)cc(-c2ccccc2)n1`, “Not Active”.
With `NNC(=O)c1nc(-c2ccc(C(F)(F)F)cc2)cc(-c2ccc(C(F)(F)F)cc2)n1`, in data set [1] (setting [8]), the EC50 was greater than 10 µM.
The same measure, in the same setting: the result for `COCc1ccc(-c2cc(-c3ccccc3)nc(C(=O)NN)n2)cc1` reads 4.65 µM.
On the same count and under the same terms, the result for `COCCOc1ccc(-c2cc(-c3ccccc3)nc(C(=O)NN)n2)cc1` reads 8.95 µM.
Turning to `NNC(=O)c1nc(-c2ccccc2)cc(-c2ccccc2)n1`, the concentration for a half-maximal effect (EC50) in data set [1] (setting [8]) came to 20.5 µM. In addition, the “fold change (FC)” value in data set [4] is recorded as 2; in data set [6] it was 1.6. Moreover, in data set [5], the Papp A→B worked out at 30.7 ×10⁻⁶ cm/s. For the same molecule, the outcome in the data set on Myoblast [7] was inactive.
As for `C#CCOCCOc1ccc(-c2cc(-c3ccc(C4(C(F)(F)F)N=N4)cc3)nc(C(=O)NN)n2)cc1`, the EC50 in data set [1] (setting [8]) is 20 µM.
As to `NNC(=O)c1nc(-c2ccc(F)cc2)cc(-c2ccc(F)cc2)n1`, the EC50 in data set [1] (setting [8]) was 12.8 µM.
The same measure, in the same setting: the result for `NNC(=O)c1nc(-c2ccccc2)cc(-c2ccc(C3(C(F)(F)F)N=N3)cc2)n1` reads 7.22 µM; that for `CCOc1ccc(-c2cc(-c3ccccc3)nc(C(=O)NN)n2)cc1`, 2.71 µM.
Regarding `NNC(=O)c1cc(-c2ccccc2)cc(-c2ccccc2)n1`, in data set [1] (myoblast), the EC50 entry was “Not Active”.
The same measure, in the same setting: the result for `NNC(=O)c1cc(-c2ccccc2)nc(-c2ccccc2)n1` reads “Not Active”; that for `O=C(NO)c1nc(-c2ccccc2)cc(-c2ccccc2)n1`, “Not Active”.
For the molecule `COc1ccc(-c2cc(-c3ccccc3)nc(C(=O)NN)n2)cc1`, the EC50 in data set [1] (setting [8]) was 2.28 µM.
Regarding `C#CCOCCOc1ccc(-c2nc(C(=O)NN)nc(-c3ccc(C4(C(F)(F)F)N=N4)cc3)c2C)cc1`, the EC50 result in data set [1] (myoblast) was “Not Active”.
As for `NNC(=O)c1nc(-c2ccccc2)cc(C2CCCCC2)n1`, the half-maximal effective concentration (EC50) entry in data set [1] (myoblast) is listed as “Not Active”.
Take `Cc1c(-c2ccccc2)nc(C(=O)NN)nc1-c1ccccc1`: the EC50 entry in data set [1] (myoblast) is listed as “Not Active”.
In the case of `CCCc1ccc(-c2cc(-c3ccccc3)nc(C(=O)NN)n2)cc1`, the EC50 in data set [1] (setting [8]) is 4.54 µM.
